Among the data in ChEMBL document CHEMBL3085651, “Anti-cancer evaluation of carboxamides of furano-sesquiterpene carboxylic acids from the soft coral Sinularia kavarattiensis” (Bioorg Med Chem Lett, 2013) are IC50 values, retold here.

In one assay the test system is THP-1. In words: Cytotoxicity against human THP1 cells assessed as cell viability after 48 hrs by MTT assay. The assay is classed as functional, cell-based. The conditions noted are these: THP-1, 48 h. Summed up:
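THP-1 cells cultured in RPMI-1640 containing 2-mercaptoethanol and 10% FBS, humidified 5% CO2, 37 °C. They were seeded at 1 × 10^4 cells per well in 96-well plates and incubated with graded compound concentrations for 48 h. MTT was added for the final 1 h, and formazan was dissolved in DMSO for absorbance reading. IC50 is mean ± SD of three independent experiments.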
In general terms: Formazan colour is commonly taken as a measure of viable cells.

The next assay concerns MCF7. In words: Cytotoxicity against human MCF7 cells assessed as cell viability after 48 hrs by MTT assay. The assay is classed as functional, cell-based. Particulars: MCF7, 48 h. A digest of the protocol:
(§1)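 DU145 and MCF-7 cells grown in MEM with non-essential amino acids, 1 mM sodium pyruvate, […] bovine insulin and 10% FBS at 37 °C, 5% CO2. Cells were seeded at 1 × 10^4 per well in 96-well plates and treated at varied concentrations for 48 h. MTT reduction was measured over 1 h, with DMSO-solubilized formazan read by absorbance. IC50 is mean ± SD, n = 3 independent experiments.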

The next assay deals with HeLa. In words: Cytotoxicity against human HeLa cells assessed as cell viability after 48 hrs by MTT assay. The assay is classed as functional, cell-based. Summed up: (§2)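 A549 and HeLa cells grown in DMEM with non-essential amino acids and 10% FBS at 37 °C, 5% CO2. Subconfluent cells were trypsinized, plated at 1 × 10^4 cells per well in 96-well plates, and exposed to a range of concentrations for 48 h. MTT was added for 1 h, and formazan was dissolved in DMSO and read by absorbance. IC50 is mean ± SD of three independent experiments.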

In the next assay the test system is A549. In words: Cytotoxicity against human A549 cells assessed as cell viability after 48 hrs by MTT assay. The assay is classed as functional, cell-based. Particulars: A549, 48 h. Summed up: as §2
The subject of the next assay is DU-145. In words: Cytotoxicity against human DU145 cells assessed as cell viability after 48 hrs by MTT assay. In kind it is functional, cell-based. Particulars: DU-145, 48 h. Summed up:
as §1

In a further assay the target is T1, Phospholipase A2 (Apis mellifera, UniProt P00630).
T1 sequence (P00630 whole entry): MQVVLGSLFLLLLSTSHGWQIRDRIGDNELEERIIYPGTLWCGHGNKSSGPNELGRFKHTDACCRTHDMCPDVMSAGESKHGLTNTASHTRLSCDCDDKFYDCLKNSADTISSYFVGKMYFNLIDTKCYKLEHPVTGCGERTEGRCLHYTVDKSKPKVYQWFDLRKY
In words: Inhibition of bee venom phospholipase A2.

For orientation: IC50 means the midpoint of a concentration-inhibition curve. In the case of `C=C/C(C)=C\CC/C(C)=C/c1cc(C(=O)OC)co1`, the IC50 with THP-1 stood at 51.4 µM; in the assay with MCF7 it was 75.4 µM; in the assay on HeLa it was 59.4 µM; with A549, 89.6 µM; in the assay on DU-145, 59.3 µM.

Take `C=C/C(C)=C\CC/C(C)=C/c1cc(C(=O)N2CCN(c3ccccc3)CC2)co1`: the IC50 in the assay with THP-1 was found to be 28.6 µM; with MCF7 it was 39.8 µM; in the assay with HeLa it was 32.1 µM; in the assay with A549 it was 28.3 µM; with DU-145, 30.3 µM.

As to `C=C/C(C)=C/CC/C(C)=C/c1cc(C(=O)O)co1`, the IC50 was determined as 39.8 µM in the assay on THP-1; 74.5 µM with MCF7; 80.4 µM in the assay on HeLa; 89.7 µM with A549; 38.9 µM with DU-145.

For `C=C/C(C)=C\CC/C(C)=C/c1cc(C(=O)N2CCN(C(c3ccccc3)c3ccccc3)CC2)co1`, the IC50 with THP-1 is 17.8 µM; with MCF7, 26.7 µM; in the assay on HeLa, 28.5 µM; with A549, 24.6 µM; with DU-145, 16.8 µM.

On to `C=C/C(C)=C\CC/C(C)=C/c1cc(C(=O)N2CCN(Cc3ccc4c(c3)OCO4)CC2)co1`, for which the IC50 was determined as 15.9 µM with THP-1; 50.8 µM in the assay on MCF7; 44.2 µM in the assay on HeLa; 45.5 µM with A549; 17.9 µM in the assay with DU-145.

For the compound `C=C/C(C)=C\CC/C(C)=C/c1cc(C(=O)N2CCN(Cc3ccccc3)CC2)co1`, the IC50 with THP-1 amounted to 50.9 µM; in the assay with MCF7, 53.7 µM; in the assay with HeLa it was 59.4 µM; in the assay with A549, 50.7 µM; with DU-145, 45.3 µM.

As to `C=C/C(C)=C\CC/C(C)=C/c1cc(C(=O)O)co1`, the IC50 was 500 µM on Phospholipase A2; 56.6 µM in the assay with THP-1; 61.9 µM with MCF7; 81 µM with HeLa; 89.3 µM in the assay with A549; 60.1 µM in the assay with DU-145.

On to `C=C/C(C)=C\CC/C(C)=C/c1cc(C(=O)N2CCN(CC)CC2)co1`, for which the IC50 in the assay on THP-1 stood at 26.5 µM; with MCF7 it was 30.3 µM; in the assay on HeLa, 35.9 µM; in the assay with A549, 27.9 µM; in the assay with DU-145, 20.4 µM.

Regarding `C=C/C(C)=C\CC/C(C)=C/c1cc(C(=O)Nc2ccc(C)cc2)co1`, the IC50 in the assay with THP-1 was 60.4 µM; in the assay with MCF7, 65.3 µM; in the assay on HeLa, 59.5 µM; in the assay with A549, 63.2 µM; in the assay on DU-145, 56.5 µM.

Take `C=C/C(C)=C/CC/C(C)=C/c1cc(C(=O)OC)co1`: the half-maximal inhibitory concentration (IC50) was found to be 25.8 µM in the assay on THP-1; 28.9 µM with MCF7; 35.5 µM with HeLa; 28.6 µM with A549; 25.1 µM in the assay on DU-145.

In the case of `C=C/C(C)=C\CC/C(C)=C/c1cc(C(=O)NCCCNC(=O)c2coc(/C=C(\C)CC/C=C(/C)C=C)c2)co1`, the IC50 in the assay with THP-1 came out at 59 µM; in the assay on MCF7, 57.7 µM; with HeLa it was 73.4 µM; with A549, 69.7 µM; in the assay on DU-145 it was 41.3 µM.

With `C=C/C(C)=C\CC/C(C)=C/c1cc(C(=O)N2CCN(C)CC2)co1`, the IC50 in the assay with THP-1 amounted to 20.8 µM; with MCF7, 27.9 µM; in the assay on HeLa, 30.5 µM; in the assay on A549, 23.6 µM; in the assay on DU-145, 24.1 µM.
